Experimental findings from ChEMBL document CHEMBL4145508 (Eur J Med Chem, 2018) are described below.

In data set [1] the target is T1, Neuraminidase (Influenza A virus, UniProt B4URF0). On the set-up: species or system duck/Guangdong/674/2014(H5N6).
Data set [2] concerns the target T1, Neuraminidase. Also on record: species or system chicken/china/1220/2012(H5N1).
Data set [3] deals with Influenza A virus. The data set can be described thus: Antiviral activity against influenza A virus duck/Guangdong/674/2014(H5N6) infected in chicken embryo fibroblasts assessed as effect on embryo survival at 2.5 mmol/L preincubated with virus for 1 hr followed by viral infection measured after […]. The class given is functional, organism-based.
The subject of data set [4] is Influenza A virus. The data set can be described thus: Antiviral activity against influenza A virus chicken/china/1220/2012(H5N1) infected in chicken embryo fibroblasts assessed as effect on embryo survival at 0.0390625 mmol/L preincubated with virus for 1 hr followed by viral infection measured after […]. Format: functional, organism-based.
The subject of data set [5] is Influenza A virus. Description: Antiviral activity against influenza A virus duck/Guangdong/674/2014(H5N6) infected in chicken embryo fibroblasts assessed as effect on embryo survival at 10 mmol/L preincubated with virus for 1 hr followed by viral infection measured after […]. Format: functional, organism-based.
The test system of data set [6] is Influenza A virus. The data set can be described thus: Antiviral activity against influenza A virus chicken/china/1220/2012(H5N1) infected in chicken embryo fibroblasts assessed as reduction in viral cytopathic effect preincubated with virus for 1 hr followed by viral infection measured after 2 days by CCK-8 assay. The class given is functional, organism-based.

Data set [7] deals with Influenza A virus. The data set can be described thus: Antiviral activity against influenza A virus duck/Guangdong/674/2014(H5N6) infected in chicken embryo fibroblasts assessed as effect on embryo survival at 0.15625 mmol/L preincubated with virus for 1 hr followed by viral infection measured after […]. Format: functional, organism-based.
Data set [8] in a line: Cytotoxicity against chicken embryo fibroblasts assessed as reduction in cell viability after 2 days by CCK-8 assay. Format: cell-based, Gallus gallus, Fibroblast. An outline of the steps: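 Chicken embryo fibroblasts grown 24 h at 37 °C, then exposed without virus to compounds dissolved in water and serially diluted 3-fold in DMEM. Incubation was at 37 °C under 5% CO₂, with viability read by CCK-8 at 2 days. CC₅₀, the concentration giving a 50% drop in viability, was fitted from the concentration curve.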
For orientation: Formazan colour is commonly taken as a measure of viable cells.

The test system of data set [9] is Influenza A virus. The data set can be described thus: Antiviral activity against influenza A virus duck/Guangdong/674/2014(H5N6) infected in chicken embryo fibroblasts assessed as reduction in viral cytopathic effect preincubated with virus for 1 hr followed by viral infection measured after 2 days by CCK-8 assay. Format: functional, organism-based. In general terms: Damage to the host cells serves as the signal in cytopathic effect assays.

Data set [10] has as its system Influenza A virus. Description: Antiviral activity against influenza A virus duck/Guangdong/674/2014(H5N6) infected in chicken embryo fibroblasts assessed as effect on embryo survival at 0.0390625 mmol/L preincubated with virus for 1 hr followed by viral infection measured after […]. The class given is functional, organism-based.
In data set [11] the test system is Influenza A virus. The data set can be described thus: Antiviral activity against influenza A virus duck/Guangdong/674/2014(H5N6) infected in chicken embryo fibroblasts assessed as effect on embryo survival at 0.625 mmol/L preincubated with virus for 1 hr followed by viral infection measured after […]. Format: functional, organism-based.
In data set [12] the test system is Influenza A virus. The data set can be described thus: Antiviral activity against influenza A virus chicken/china/1220/2012(H5N1) infected in chicken embryo fibroblasts assessed as effect on embryo survival at 0.15625 mmol/L preincubated with virus for 1 hr followed by viral infection measured after […]. The class given is functional, organism-based.
The test system of data set [13] is Influenza A virus. The data set can be described thus: Antiviral activity against influenza A virus chicken/china/1220/2012(H5N1) infected in chicken embryo fibroblasts assessed as effect on embryo survival at 0.625 mmol/L preincubated with virus for 1 hr followed by viral infection measured after […]. The class given is functional, organism-based.
The test system of data set [14] is Influenza A virus. Description: Antiviral activity against influenza A virus chicken/china/1220/2012(H5N1) infected in chicken embryo fibroblasts assessed as effect on embryo survival at 2.5 mmol/L preincubated with virus for 1 hr followed by viral infection measured after […]. Format: functional, organism-based.
The test system of data set [15] is Influenza A virus. Description: Antiviral activity against influenza A virus chicken/china/1220/2012(H5N1) infected in chicken embryo fibroblasts assessed as effect on embryo survival at 10 mmol/L preincubated with virus for 1 hr followed by viral infection measured after […]. Format: functional, organism-based.

The structures appear in SMILES notation. Active and inactive are the calls of the source. The rule behind the calls is not given here. A value given as a limit tells only on which side of the number the result lay.

T1 sequence (B4URF0 whole entry): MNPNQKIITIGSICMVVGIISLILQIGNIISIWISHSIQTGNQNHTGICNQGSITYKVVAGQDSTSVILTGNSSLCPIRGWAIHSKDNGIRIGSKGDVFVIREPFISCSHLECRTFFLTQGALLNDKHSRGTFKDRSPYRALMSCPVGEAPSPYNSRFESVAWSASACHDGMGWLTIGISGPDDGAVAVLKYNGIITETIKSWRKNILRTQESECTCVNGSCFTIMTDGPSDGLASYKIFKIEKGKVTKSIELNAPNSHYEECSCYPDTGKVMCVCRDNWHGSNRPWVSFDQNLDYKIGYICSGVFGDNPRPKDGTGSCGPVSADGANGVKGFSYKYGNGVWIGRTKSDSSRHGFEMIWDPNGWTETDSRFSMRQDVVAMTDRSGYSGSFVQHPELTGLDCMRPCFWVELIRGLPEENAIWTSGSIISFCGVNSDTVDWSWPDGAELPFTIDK

Turning to `CCC(CC)O[C@@H]1C=C(C(=O)NCc2ccc(Br)cc2)C[C@H](N)[C@H]1NC(C)=O`, the IC50 in data set [1] came to 6.01 µM; in data set [2] it was 2.07 µM.

Consider `CCC(CC)O[C@@H]1C=C(C(=O)NCc2ccc(F)cc2Cl)C[C@H](N)[C@H]1NC(C)=O`, for which the results for the IC50 in data set [1] and in [2] were 19.4 µM and 3.91 µM, respectively.

With `CCC(CC)O[C@@H]1C=C(C(=O)NCc2cccc(Cl)c2)C[C@H](N)[C@H]1NC(C)=O`, the IC50 in data set [1] is 7.86 µM; in data set [2], 3.02 µM.

As to `CCC(CC)O[C@@H]1C=C(C(=O)NCc2ccc(C(F)(F)F)cc2)C[C@H](N)[C@H]1NC(C)=O`, the concentration for half-maximal inhibition (IC50) amounted to 8.78 µM in data set [1] and 10.9 µM in data set [2].

Consider `CCC(CC)O[C@@H]1C=C(C(=O)O)C[C@H](N)[C@H]1NC(C)=O` [OSELTAMIVIR CARBOXYLATE], for which the result in data set [3], in [4], in data set [5], in data set [7], in data set [10] and in data set [11] was inactive. Also, the result in data set [12] was inactive. The EC50 in data set [6] worked out at 1.35 µM; in data set [9] it was 0.73 µM. Further, the CC50 at 48 h in data set [8] is above 1000 µM.

Regarding `CCC(CC)O[C@@H]1C=C(C(=O)NCCc2ccccc2F)C[C@H](N)[C@H]1NC(C)=O`, the IC50 in [1] came out at 5.12 µM; in data set [2] it was 3.17 µM.

As for `CCC(CC)O[C@@H]1C=C(C(=O)NCCc2cccc(F)c2)C[C@H](N)[C@H]1NC(C)=O`, the IC50 was 32.5 µM in data set [1] and 15.2 µM in data set [2].

Take `CCC(CC)O[C@@H]1C=C(C(=O)NCc2ccc(-c3ccccc3)cc2)C[C@H](N)[C@H]1NC(C)=O`: the IC50 in data set [1] is 0.99 µM; in data set [2], 0.96 µM.

With `CCC(CC)O[C@@H]1C=C(C(=O)N[C@H](C(=O)O)C(C)C)C[C@H](N)[C@H]1NC(C)=O` [listing 1 of 2 here], the half-inhibitory concentration (IC50) in data set [1] was 0.248 µM; in data set [2], 0.135 µM.

Consider `CCC(CC)O[C@@H]1C=C(C(=O)Nc2ccc(N3CCOCC3=O)cc2)C[C@H](N)[C@H]1NC(C)=O`, for which the IC50 is 2.27 µM in data set [1] and 1.46 µM in data set [2].

`CCC(CC)O[C@@H]1C=C(C(=O)NCc2ccc(F)cc2)C[C@H](N)[C@H]1NC(C)=O`: the IC50 in data set [1] stood at 2.78 µM; in [2], 0.94 µM.

With `CCC(CC)O[C@@H]1C=C(C(=O)N[C@@H](C)C(=O)O)C[C@H](N)[C@H]1NC(C)=O`, the half-maximal inhibitory concentration (IC50) was found to be 1.28 µM in [1] and 2.2 µM in data set [2].

For `CCC(CC)O[C@@H]1C=C(C(=O)NCc2ccccc2F)C[C@H](N)[C@H]1NC(C)=O`, the IC50 in data set [1] came out at 14.7 µM; in data set [2], 6.26 µM.

As for `CCC(CC)O[C@@H]1C=C(C(=O)NCc2ccc(C)cc2)C[C@H](N)[C@H]1NC(C)=O`, the values for the IC50 in data set [1] and in [2] were 11 µM and 2.91 µM, respectively.

Take `CCC(CC)O[C@@H]1C=C(C(=O)NCc2ccccc2)C[C@H](N)[C@H]1NC(C)=O`: the results for the half-maximal inhibitory concentration (IC50) in [1] and in [2] were 19.9 µM and 9.87 µM, respectively.

Consider `CCC(CC)O[C@@H]1C=C(C(=O)NCc2ccc(-c3ccsc3)cc2)C[C@H](N)[C@H]1NC(C)=O`, for which the IC50 was above 40 µM in data set [1] and 29.8 µM in [2].

For `CCC(CC)O[C@@H]1C=C(C(=O)Nc2ccc(F)cc2)C[C@H](N)[C@H]1NC(C)=O`, the IC50 amounted to 16.3 µM in data set [1] and 11.7 µM in data set [2].

On to `CCC(CC)O[C@@H]1C=C(C(=O)NCC(=O)O)C[C@H](N)[C@H]1NC(C)=O`, for which the IC50 in [1] is 2.16 µM; in data set [2], 2.53 µM.

For `CCC(CC)O[C@@H]1C=C(C(=O)NCc2ccc(OC)cc2)C[C@H](N)[C@H]1NC(C)=O`, the IC50 in data set [1] and in data set [2] was above 40 µM throughout.

Turning to `C=CCNC(=O)C1=C[C@@H](OC(CC)CC)[C@H](NC(C)=O)[C@@H](N)C1`, the half-inhibitory concentration (IC50) in data set [1] was 0.41 µM; in data set [2] it was 5.03 µM.

`CCC(CC)O[C@@H]1C=C(C(=O)N[C@@H](C(=O)O)C(C)C)C[C@H](N)[C@H]1NC(C)=O`: the outcome in [3], in [13], in [4], in data set [14], in [7] and in [10] was inactive. Also, the outcome in data set [11] and in [12] was inactive. For the same molecule, the results for the IC50 in [1] and in data set [2] were 0.0967 µM and 0.0883 µM, respectively. The outcome in data set [5] and in data set [15] was Active. In addition, the EC50 in [6] amounted to 4.26 µM; in data set [9], 1.31 µM. In data set [8], the CC50 at 48 h was above 1000 µM.

Regarding `CCC(CC)O[C@@H]1C=C(C(=O)NCCN2CCOCC2)C[C@H](N)[C@H]1NC(C)=O`, the IC50 was determined as 12.1 µM in data set [1] and 4.24 µM in [2].

For `CCC(CC)O[C@@H]1C=C(C(=O)N[C@H](C)C(=O)O)C[C@H](N)[C@H]1NC(C)=O`, the IC50 is 1.07 µM in data set [1] and 1.35 µM in [2].

For `CCC(CC)O[C@@H]1C=C(C(=O)NCc2cc(F)cc(F)c2)C[C@H](N)[C@H]1NC(C)=O`, the values for the IC50 in data set [1] and in [2] were 10.4 µM and 2.22 µM, respectively.

For the molecule `CCC(CC)O[C@@H]1C=C(C(=O)N(C)CCc2cccc(F)c2)C[C@H](N)[C@H]1NC(C)=O`, the IC50 was found to be 2.51 µM in data set [1] and 2.65 µM in data set [2].

Consider `CCC(CC)O[C@@H]1C=C(C(=O)N[C@H](C(=O)O)C(C)C)C[C@H](N)[C@H]1NC(C)=O` [listing 2 of 2 here], for which the IC50 in data set [1] amounted to 0.304 µM; in data set [2], 0.342 µM.

Consider `CCC(CC)O[C@@H]1C=C(C(=O)NCc2cccc(F)c2)C[C@H](N)[C@H]1NC(C)=O`, for which the IC50 in data set [1] was 11.4 µM; in data set [2], 5.09 µM.

On to `CCC(CC)O[C@@H]1C=C(C(=O)NCc2ccc(-c3cccs3)cc2)C[C@H](N)[C@H]1NC(C)=O`, for which the IC50 was determined as 10.9 µM in data set [1] and 7.75 µM in [2].

In general, IC50 refers to the concentration that gives 50% inhibition. A low value points to greater potency. A word on the EC50: it is the midpoint of the concentration-response curve. Broadly, the CC50 is the concentration at which the toxic effect on the cells reaches its halfway point.
